Assay results as given in ChEMBL document CHEMBL2384906, “Biological activity, design, synthesis and structure activity relationship of some novel derivatives of curcumin containing sulfonamides” (Eur J Med Chem, 2013).
≈ marks a conversion by molar mass, not a printed value. Calls of active or inactive are those of the source. The calls are words filed in the database; no cut-off is given here.

Columns and labels:
Mus musculus = experiment: Antiinflammatory activity in mouse assessed as inhibition of carrageenan-induced increase in paw volume at 200 mg/kg administered 1 hr prior to carrageenan challenge measured after 3 hrs relative to control; type: functional
In short: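 Mice were fasted 2 h and placed in groups of five. Controls received saline i.p. Phenylbutazone was given at 100 mg/kg i.p., curcumin at 200 mg/kg i.p., and derivatives at 200 mg/kg. After 1 h, 0.1 mL of 1% carrageenan in saline was injected subplantar into the right hind paw. Paw volume was followed by plethysmometer for 3 h, and % inhibition was calculated as (Vc − Vt)/Vc × 100.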

HCT-116 = experiment: Cytotoxicity against human HCT116 cells after 24 hrs by MTT assay; type: functional, cell-based
In short: (§1)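 The MTT assay seeded 5 × 10⁴ cells per well and grew them 24 h in RPMI 1640 with compound at 2.5–200 µM. Medium without cells was the blank and adriamycin the positive control. MTT was added for 4 h at 37 °C, formazan was solubilised, and absorbance was read at 570 nm. IC50 is the concentration that cuts viability 50% against untreated cells.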

QG-56 = experiment: Cytotoxicity against human QG56 cells after 24 hrs by MTT assay; type: functional, cell-based; in short: as §1
HeLa = experiment: Cytotoxicity against human HeLa cells after 24 hrs by MTT assay; type: functional, cell-based; in short: as §1
HepG2 = experiment: Cytotoxicity against human HepG2 cells after 24 hrs by MTT assay; type: functional, cell-based; in short: as §1
Trichoderma viride [1] = experiment: Antifungal activity against Trichoderma viride MTCC 1107 after 48 hrs; type: functional; details: MTCC 1107, 48 h
Trichoderma viride [2] = experiment: Antifungal activity against Trichoderma viride MTCC 1107 assessed as zone of inhibition at 20 uM after 48 hrs by disc diffusion method; type: functional
In short: (§2)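 Spores from 4-day potato dextrose agar cultures, suspended in sterile water at 1.5 × 10⁵ CFU/mL. 0.2 mL was spread on potato dextrose agar. 5 mm filter-paper discs soaked with test compound were laid on the lawn. Incubation was 48 h at 28 °C, then the inhibition zone was measured in mm. Fluconazole was the positive control and acetone the negative control.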

Trichoderma viride [3] = experiment: Antifungal activity against Trichoderma viride MTCC 1107 assessed as zone of inhibition at 40 uM after 48 hrs by disc diffusion method; type: functional; details: MTCC 1107, 48 h, read-out: IZ; in short: as §2
Trichoderma viride [4] = experiment: Antifungal activity against Trichoderma viride MTCC 1107 assessed as zone of inhibition at 80 uM after 48 hrs by disc diffusion method; type: functional; details: MTCC 1107, 48 h, read-out: IZ; in short: as §2
Curvularia lunata [5] = experiment: Antifungal activity against Curvularia lunata MTCC 581 after 48 hrs; type: functional; details: MTCC 581, 48 h
Curvularia lunata [6] = experiment: Antifungal activity against Curvularia lunata MTCC 581 assessed as zone of inhibition at 20 uM after 48 hrs by disc diffusion method; type: functional; in short: as §2
Curvularia lunata [7] = experiment: Antifungal activity against Curvularia lunata MTCC 581 assessed as zone of inhibition at 40 uM after 48 hrs by disc diffusion method; type: functional; details: MTCC 581, 48 h, read-out: IZ; in short: as §2
Aspergillus flavus [8] = experiment: Antifungal activity against Aspergillus flavus MTCC 1021 after 48 hrs; type: functional; details: MTCC 1021, 48 h
Curvularia lunata [9] = experiment: Antifungal activity against Curvularia lunata MTCC 581 assessed as zone of inhibition at 80 uM after 48 hrs by disc diffusion method; type: functional; details: MTCC 581, 48 h, read-out: IZ; in short: as §2
Aspergillus flavus [10] = experiment: Antifungal activity against Aspergillus flavus MTCC 1021 assessed as zone of inhibition at 20 uM after 48 hrs by disc diffusion method; type: functional; in short: as §2
Aspergillus flavus [11] = experiment: Antifungal activity against Aspergillus flavus MTCC 1021 assessed as zone of inhibition at 40 uM after 48 hrs by disc diffusion method; type: functional; details: MTCC 1021, 48 h, read-out: IZ; in short: as §2
Aspergillus flavus [12] = experiment: Antifungal activity against Aspergillus flavus MTCC 1021 assessed as zone of inhibition at 80 uM after 48 hrs by disc diffusion method; type: functional; details: MTCC 1021, 48 h, read-out: IZ; in short: as §2
Aspergillus niger [13] = experiment: Antifungal activity against Aspergillus niger MTCC 1108 after 48 hrs; type: functional; details: MTCC 1108, 48 h
Aspergillus niger [14] = experiment: Antifungal activity against Aspergillus niger MTCC 1108 assessed as zone of inhibition at 20 uM after 48 hrs by disc diffusion method; type: functional; in short: as §2
Aspergillus niger [15] = experiment: Antifungal activity against Aspergillus niger MTCC 1108 assessed as zone of inhibition at 40 uM after 48 hrs by disc diffusion method; type: functional; in short: as §2
Aspergillus niger [16] = experiment: Antifungal activity against Aspergillus niger MTCC 1108 assessed as zone of inhibition at 80 uM after 48 hrs by disc diffusion method; type: functional; details: MTCC 1108, 48 h, read-out: IZ; in short: as §2
Escherichia coli [17] = experiment: Antimicrobial activity against Escherichia coli ATCC 35218 after 24 hrs by broth micro serial dilution method; type: functional; details: ATCC 35218, 24 h
In short: (§3)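 This was broth microdilution in autoclaved Mueller-Hinton broth. 150 µL of compound per well was serially diluted […], and 50 µL of test organism was added. Plates were incubated 24 h at 37 °C and optical density was read.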

Escherichia coli [18] = experiment: Antimicrobial activity against Escherichia coli ATCC 35218 assessed as diameter of inhibition zone at 20 uM after 24 hrs by Kirby -Baur disc diffusion method; type: functional
In short: (§4)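 Kirby-Bauer disc diffusion was used. Acetone stocks (160 µM) were serially doubled down to 80, 40 and 20 µM. 4 µL of each went onto 5 mm sterile paper discs, which were dried 30 min at 50 °C. Inoculum was 1.5 × 10⁸ CFU/mL diluted to 3 × 10² CFU/mL, and 50 µL was spread on Mueller-Hinton agar. After 24 h at 37 °C the inhibition-zone diameter was measured. Ciprofloxacin served as positive control.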

Escherichia coli [19] = experiment: Antimicrobial activity against Escherichia coli ATCC 35218 assessed as diameter of inhibition zone at 40 uM after 24 hrs by Kirby -Baur disc diffusion method; type: functional; details: ATCC 35218, 24 h, read-out: DIZ; in short: as §4
Escherichia coli [20] = experiment: Antimicrobial activity against Escherichia coli ATCC 35218 assessed as diameter of inhibition zone at 80 uM after 24 hrs by Kirby -Baur disc diffusion method; type: functional; in short: as §4
Pseudomonas aeruginosa [21] = experiment: Antimicrobial activity against Pseudomonas aeruginosa ATCC 15499 after 24 hrs by broth micro serial dilution method; type: functional; details: ATCC 15499, 24 h; in short: as §3
Pseudomonas aeruginosa [22] = experiment: Antimicrobial activity against Pseudomonas aeruginosa ATCC 15499 assessed as diameter of inhibition zone at 20 uM after 24 hrs by Kirby -Baur disc diffusion method; type: functional; in short: as §4
Pseudomonas aeruginosa [23] = experiment: Antimicrobial activity against Pseudomonas aeruginosa ATCC 15499 assessed as diameter of inhibition zone at 40 uM after 24 hrs by Kirby -Baur disc diffusion method; type: functional; in short: as §4
Pseudomonas aeruginosa [24] = experiment: Antimicrobial activity against Pseudomonas aeruginosa ATCC 15499 assessed as diameter of inhibition zone at 80 uM after 24 hrs by Kirby -Baur disc diffusion method; type: functional; in short: as §4
Salmonella typhi [25] = experiment: Antimicrobial activity against Salmonella typhi ATCC 23564 after 24 hrs by broth micro serial dilution method; type: functional, Salmonella enterica subsp. enterica serovar Typhi
Salmonella typhi [26] = experiment: Antimicrobial activity against Salmonella typhi ATCC 23564 assessed as diameter of inhibition zone at 20 uM after 24 hrs by Kirby -Baur disc diffusion method; type: functional; details: Salmonella enterica subsp. enterica serovar Typhi
Salmonella typhi [27] = experiment: Antimicrobial activity against Salmonella typhi ATCC 23564 assessed as diameter of inhibition zone at 40 uM after 24 hrs by Kirby -Baur disc diffusion method; type: functional, Salmonella enterica subsp. enterica serovar Typhi; details: Salmonella enterica, ATCC 23564, 24 h; read-out: DIZ
Salmonella typhi [28] = experiment: Antimicrobial activity against Salmonella typhi ATCC 23564 assessed as diameter of inhibition zone at 80 uM after 24 hrs by Kirby -Baur disc diffusion method; type: functional, Salmonella enterica subsp. enterica serovar Typhi
Bacillus cereus [29] = experiment: Antimicrobial activity against Bacillus cereus MTCC 7350 after 24 hrs by broth micro serial dilution method; type: functional; in short: as §3
Bacillus cereus [30] = experiment: Antimicrobial activity against Bacillus cereus MTCC 7350 assessed as diameter of inhibition zone at 80 uM after 24 hrs by Kirby -Baur disc diffusion method; type: functional; in short: as §4
Staphylococcus aureus [31] = experiment: Antimicrobial activity against Staphylococcus aureus ATCC 11632 after 24 hrs by broth micro serial dilution method; type: functional; in short: as §3
Staphylococcus aureus [32] = experiment: Antimicrobial activity against Staphylococcus aureus ATCC 11632 assessed as diameter of inhibition zone at 80 uM after 24 hrs by Kirby -Baur disc diffusion method; type: functional; in short: as §4
[33] = Salmonella enterica subsp. enterica serovar Typhi

Compound | inhibition in vivo at 200 mg/kg (Mus musculus) [%] | IC50 (HCT-116) | IC50 (QG-56) | IC50 (HeLa) [µM] | IC50 (HepG2) | MIC (Trichoderma viride [1]) [µM] | zone of inhibition at 40 µM (Trichoderma viride [3]) [mm] | zone of inhibition at 80 µM (Trichoderma viride [4]) [mm] | MIC (Curvularia lunata [5]) [µM] | zone of inhibition at 40 µM (Curvularia lunata [7]) [mm] | MIC (Aspergillus flavus [8]) [µM] | zone of inhibition at 80 µM (Curvularia lunata [9]) [mm] | zone of inhibition at 40 µM (Aspergillus flavus [11]) [mm] | zone of inhibition at 80 µM (Aspergillus flavus [12]) [mm] | MIC (Aspergillus niger [13]) [µM] | zone of inhibition at 80 µM (Aspergillus niger [16]) [mm] | MIC (Escherichia coli [17]) [µM] | MIC (Pseudomonas aeruginosa [21]) [µM] | MIC (Bacillus cereus [29]) | diameter of the inhibition zone (DIZ) (Bacillus cereus [30]) | also measured
COc1cc(/C=C/C(=O)C(/N=N/c2ccc(S(N)(=O)=O)cc2)=C(O)/C=C/c2ccc(O)c(OC)c2)ccc1O | 16.1 | Not Active | Not Active | > 100 | Not Active | > 80 | 10 | 11 | > 80 | 10 | > 80 | 11 | 9 | 11 | > 80 | 10 | > 80 | > 80 | inactive | inactive | inhibition zone (IZ) (Trichoderma viride [2]): inactive; inhibition zone (IZ) (Curvularia lunata [6]): inactive; inhibition zone (IZ) (Aspergillus flavus [10]): inactive; inhibition zone (IZ) (Aspergillus niger [14]): inactive; inhibition zone (IZ) (Aspergillus niger [15]): inactive; diameter of the inhibition zone (DIZ) (Escherichia coli [18]): inactive; zone of inhibition at 40 µM (Escherichia coli [19]): 9 mm; zone of inhibition at 80 µM (Escherichia coli [20]; ATCC 35218, 24 h, read-out: DIZ): 12 mm; diameter of the inhibition zone (DIZ) (Pseudomonas aeruginosa [22]): inactive; diameter of the inhibition zone (DIZ) (Pseudomonas aeruginosa [23]): inactive; zone of inhibition at 80 µM (Pseudomonas aeruginosa [24]; ATCC 15499, 24 h, read-out: DIZ): 9 mm; MIC (Salmonella typhi [25]; Salmonella enterica, ATCC 23564, 24 h): > 80 µM; diameter of the inhibition zone (DIZ) (Salmonella typhi [26]): inactive; zone of inhibition at 40 µM (Salmonella typhi [27]): 9 mm; zone of inhibition at 80 µM (Salmonella typhi [28]; Salmonella enterica, ATCC 23564, 24 h, read-out: DIZ): 11 mm; MIC (Staphylococcus aureus [31]): inactive; diameter of the inhibition zone (DIZ) (Staphylococcus aureus [32]): inactive
COc1cc(/C=C/C(=O)C(/N=N/c2ccc(S(=O)(=O)Nc3ccccn3)cc2)=C(O)/C=C/c2ccc(O)c(OC)c2)ccc1O | 9.6 | Not Active | Not Active | 100 | Not Active | 40 (≈ 25.1 µg/mL) | 13 | 17 | 40 (≈ 25.1 µg/mL) | 13 | 40 (≈ 25.1 µg/mL) | 17 | 12 | 13 | 40 (≈ 25.1 µg/mL) | 14 | > 80 | > 80 | inactive | inactive | zone of inhibition at 20 µM (Trichoderma viride [2]; MTCC 1107, 48 h, read-out: IZ): 10 mm; zone of inhibition at 20 µM (Curvularia lunata [6]; MTCC 581, 48 h, read-out: IZ): 10 mm; zone of inhibition at 20 µM (Aspergillus flavus [10]; MTCC 1021, 48 h, read-out: IZ): 9 mm; zone of inhibition at 20 µM (Aspergillus niger [14]; MTCC 1108, 48 h, read-out: IZ): 9 mm; zone of inhibition at 40 µM (Aspergillus niger [15]; MTCC 1108, 48 h, read-out: IZ): 11 mm; diameter of the inhibition zone (DIZ) (Escherichia coli [20]): inactive; diameter of the inhibition zone (DIZ) (Pseudomonas aeruginosa [24]): inactive; MIC (Salmonella typhi [25]; [33]): inactive; diameter of the inhibition zone (DIZ) (Salmonella typhi [28]; [33]): inactive; MIC (Staphylococcus aureus [31]): inactive; diameter of the inhibition zone (DIZ) (Staphylococcus aureus [32]): inactive
